SMILES strings stand for the structures. Inconclusive results are not listed. Calls of active or inactive are those of the source.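 The calls were made as follows: active = sigmoid dose curve converging in at least two of three replicates, including loose fits with few points beside the midpoint; inactive = curve converging in fewer than two replicates.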

The test relates to HEK293 thallium flux, FluoZin-2 fluorescence, ouabain+bumetanide. In words: native HEK Tl+ uptake potency with bumetanide block – HEK cells, counterscreen 2, counter-screen for KCC2 modulator project, dose response (AID 1735). A digest of the protocol:
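Material: HEK cells | Buffer or medium: HBSS-HEPES plus ouabain and bumetanide | Also added: Thallium stimulus buffer at pH 7.3 | Doses: 11-point threefold dilution series, top dose 30 µM | Schedule: Overnight plating, 10–20 s after thallium read | Detection: Kinetic fluorescence of FluoZin-2 dye, loaded as 0.5 µM AM ester | Repeats: Triplicate, replicates fitted separately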
(In general: Counterscreens check selectivity or assay interference.)

As to `S=C(NCCc1ccccc1)N/N=C/c1cccc(Cl)c1Cl`, the EC50 was 14300 nM (inactive).
Then `N=C1SCC(=O)N1c1ncc(Cc2cccc(Cl)c2)s1`, with 3030 nM; and `NC(=S)N=Nc1c(O)n(Cc2ccc(F)cc2)c2ccccc12`, with 2200 nM.
Then `Cc1onc(-c2ccccc2Cl)c1C(=O)NC(=S)Nc1ccc(C(C)C)cc1`, with 246 nM; and `COc1ccc(Cn2c(=S)[nH]c3ccccc32)cc1`, with 397 nM; and `COC(=O)[C@@H](NC(=O)O[C@@H]1C(=O)c2ccc(OC)cc2O[C@H]1c1cccc(C(F)(F)F)c1)C(C)C`, with 612 nM.
With `CCOc1ccc2nc(SC3CC(=O)N(c4cccc(OC)c4)C3=O)sc2c1` (stereo not drawn), the EC50 is 3200 nM.
With `CC(=O)c1cccc(NC(=S)NC(=O)c2ccc(C)cc2)c1`, the EC50 was 1580 nM.
As to `Cc1ccc(-c2n[nH]c(=S)n2/N=C/C=C\c2ccccc2[N+](=O)[O-])cc1`, the EC50 is 643 nM.
Then `CCOc1[nH]n(-c2ccccc2)c(=O)c1C=Nc1ccc(F)cc1F`, with 2200 nM.
With `Cc1nn(-c2nc3ccccc3[nH]2)c(N)c1-c1ccccc1`, the 50% effective concentration (EC50) is 2460 nM.
`COC(=O)c1sccc1NC(=S)OC`: the concentration for a half-maximal effect (EC50) was 1580 nM.
For the compound `CCOCCCNC(=O)c1ccc(-n2c(=S)[nH]c3ccccc3c2=O)cc1`, the EC50 is 24200 nM (inactive).
The value for `O=C(NC(=S)Nc1nc(-c2cccc([N+](=O)[O-])c2)cs1)c1cc(Cl)ccc1Cl` was 689 nM; that for `COc1ccc(N2C(=S)N=C(Nc3cccc(C)c3)C23CCCCC3)cc1` was 2620 nM.
As to `O=C(NC(=S)Nc1ccc2c(c1)OCO2)c1ccc(Cl)cc1`, the EC50 was 58.5 nM (inactive).
On to `NC(=S)N=Nc1c(O)n(Cc2ccccc2)c2ccccc12`, for which the EC50 is 88.3 nM (inactive).
As for `O=[N+]([O-])c1ccc(-c2cn(-c3ccccc3F)c(=S)[nH]2)cc1`, the half-maximal effective concentration (EC50) is 520 nM.

Broadly, the EC50 is the concentration giving half of the maximal effect.

The values above are taken from PubChem BioAssay AID1735 (Vanderbilt High Throughput Screening Facility, 2009).
